Experimental data published in ChEMBL document CHEMBL2046427, “Nonhematotoxic naphthalene diimide modified by polyamine: synthesis and biological evaluation” (J Med Chem, 2012).
Activity calls are given as the source filed them. The calls are words filed in the database; no cut-off is given here.

Experiments:
HepG2 [1] = experiment: Cytotoxicity against human HepG2 cells after 48 hrs by MTT assay; format: functional, cell-based; details: HepG2, 48 h
In short: (§1)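 MTT conversion assay at 37 °C, 5% CO₂. […] Inhibition relative to untreated cells as 100%; IC50 by linear regression, mean of three independent experiments.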

MDA-MB-231 = experiment: Cytotoxicity against human MDA-MB-231 cells after 48 hrs by MTT assay; format: functional, cell-based; details: MDA-MB-231, 48 h; in short: as §1
K562 = experiment: Cytotoxicity against human K562 cells after 48 hrs by MTT assay; format: functional, cell-based; details: K562, 48 h; in short: as §1
HCT-116 = experiment: Cytotoxicity against human HCT116 cells after 48 hrs by MTT assay; format: functional, cell-based; details: HCT-116, 48 h; in short: as §1
HepG2 [2] = experiment: Cytotoxicity against human HepG2 cells assessed as cell nuclear shrinkage at 1 to 30 uM after 48 hrs by Hoechst 33342-based fluorescence-based high-content screening assay; format: functional
In short: (§2)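 HepG2 seeded 5 × 10³/well; after 12 h treated at 1, 5, 10, 15 and 30 μM for 48 h. Multiparameter cytotoxicity kit staining imaged by high-content screening: Hoechst 33342 for nuclear morphology, permeability dye (green nuclei) for membrane integrity, mitochondrial potential dye, and a weak-base dye for lysosomal mass/pH.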

HepG2 [3] = experiment: Cytotoxicity against human HepG2 cells assessed as mitochondrial permeability augmentation at 1 to 30 uM after 48 hrs by fluorescence-based high-content screening assay; format: functional, cell-based; in short: as §2
HepG2 [4] = experiment: Cytotoxicity against human HepG2 cells assessed as decrease in mitochondrial membrane potential at 1 to 30 uM after 48 hrs by fluorescence-based high-content screening assay; format: functional, cell-based; in short: as §2
HepG2 [5] = experiment: Cytotoxicity against human HepG2 cells assessed as acruement in lysosomal mass/pH at 1 to 30 uM after 48 hrs by fluorescence-based high-content screening assay; format: functional, cell-based; in short: as §2

Structure (SMILES) | IC50 (HepG2 [1]) [µM] | IC50 (MDA-MB-231) [µM] | IC50 (K562) [µM] | IC50 (HCT-116) [µM] | Activity (HepG2 [2]) | Activity (HepG2 [3]) | Activity (HepG2 [4]) | Activity (HepG2 [5])
NCCCNCCCCNCCCN1C(=O)c2ccc(-c3ccc4c(c3)C(=O)N(CCCNCCCCNCCCN)C4=O)cc2C1=O | > 50 | > 50 | – | – | – | – | – | –
NCCCNCCCCN1C(=O)c2ccc3c4c(ccc(c24)C1=O)C(=O)N(CCCCNCCCN)C3=O | 33.3 | 20.2 | 21.2 | – | – | – | – | –
NCCCCNCCCCNCCCCN1C(=O)c2ccc(-c3ccc4c(c3)C(=O)N(CCCCNCCCCNCCCCN)C4=O)cc2C1=O | > 50 | > 50 | – | > 50 | inactive | inactive | inactive | inactive
NCCCNCCCN1C(=O)c2ccc3c4c(ccc(c24)C1=O)C(=O)N(CCCNCCCN)C3=O | 2.83 | 2.95 | 1.01 | 5.02 | – | – | – | –
NCCCCNCCCCNCCCCN1C(=O)c2cccc3c(-c4ccccc4)ccc(c23)C1=O | 32.1 | 19.1 | 14.2 | – | – | – | – | –
NCCCNCCCNCCCN1C(=O)c2cccc3c(-c4ccccc4)ccc(c23)C1=O | 15.6 | 14.6 | 14.4 | – | – | – | – | –
NCCCCNCCCCN1C(=O)c2ccc3c4c(ccc(c24)C1=O)C(=O)N(CCCCNCCCCN)C3=O | 43.8 | 27.6 | 41 | – | – | – | – | –
